Reference: ChEMBL document CHEMBL1789904, “Imaging of Plasmodium liver stages to drive next-generation antimalarial drug discovery” (Science, 2011)
Values joined by “and” are separate entries in the source; they are usually repeats but may differ in a detail not shown here. Equal entries are not always repeated.

System: Plasmodium yoelii
Experiment: NOVARTIS: Antimalarial liver stage activity measured as reduction in Plasmodium yoelii schizont area in HepG2-A16-CD81 cells by immuno-fluorescence, and median schizont size at 10uM compound concentration
Assay type: functional, organism-based
In short: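 Host and parasite nuclei stained with Hoechst 33342, parasites with αPyHSP70 antibody; 25 images per well by high-content imaging; median parasite (schizont) area measured by automated image analysis, ~50 schizonts per experiment, two or more independent experiments.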

[1] = Plasmodium yoelii, HepG2-A16-CD81

Compound	Schizont size	IC50 [1] [nM]	IC50 (hepg2-a16-cd81)
COc1ccc(-c2n(C)c3ccccc3[n+]2CC(=O)OC2CC(C)CCC2C(C)C)cc1.[Cl-] (stereo not given)	14.3 um	156	–
Cc1oc2c(c1C(=O)NCCCn1ccnc1)C(=O)c1ccccc1C2=O	12.53 um	119	–
CCOC(=O)c1cnc2ccc(OC)cc2c1O	30.16 um and 29.96 um	–	135 nM and 293 nM
CC(=O)N(C1=C(N(C)C)C(=O)c2ccccc2C1=O)c1ccc(F)cc1	23.8 um	57.3	–
Cc1ccc2cc(C)c(Nc3ccc(Cl)cc3)nc2c1	42.06 um	148	–
Cl.Fc1ccc(Nc2nc(NCc3ccco3)c3ccccc3n2)cc1	45.3 um	74.9	–
O=c1c2ccccc2[nH]c2ccc(I)cc12	24.95 um	105	–
CCCCN(CC)CCNC(=O)C1c2ccccc2C(=O)N(Cc2ccc(F)cc2)C1c1ccc(OC)cc1 (stereo not given)	63.36 um	89.1	–
O=C(Nc1ccc(-c2ccc(Cl)cc2)cc1)c1cccs1	31.73 um	151	–
Cc1cccc2c1[nH]c1nc(SCC(C)C)nnc12	36.43 um	152	–
CCOC(=O)c1ccc(NCc2c(C)[nH]c3ccccc3c2=O)cc1	18.27 um	137	–
O=C(NC1CC1)c1ccc(CSCc2ccccc2Cl)o1	26.09 um	140	–
O=C1c2ccccc2C2=Nc3ccccc3SC(c3cccc(F)c3)C12 (stereo not given)	30.06 um	162	–
Br.Cc1ccnc(Nc2nc(-c3ccccn3)cs2)c1	19.21 um	95.6	–
OC1=C2C(=Nc3ccccc3SC2c2cccs2)c2ccccc21 (stereo not given)	25.89 um	90.4	–
Fc1ccc2nc(Nc3nc(-c4ccccn4)cs3)sc2c1	22.86 um	43.8	–
c1ccc(CNc2nc(Nc3ccccc3)nc3ccccc23)cc1	29.85 um	153	–
CCCCCCOc1ccc(NC(=O)c2cccs2)cc1	27.87 um	139	–
COc1cccc(N2C(N)=NC(N)=NC2(C)C)c1.Cl	38.1 um	29.5	–
COc1ccccc1Nc1nc(NCc2ccccc2)c2ccccc2n1.Cl	40.29 um	91.3	–

Compound	Schizont size	IC50 [1] [nM]	IC50 (hepg2-a16-cd81)
CCCCNC(=O)C1CCC(CN(Cc2c(Cl)cccc2Cl)S(=O)(=O)c2ccc(Br)cc2)CC1 (stereo not given)	29.64 um	124	–
C/C=C/[P+](c1ccccc1)(c1ccccc1)c1ccccc1	26.09 um	49.4	–
O=C1C(Nc2ccc(O)cc2)=CC(=NS(=O)(=O)c2cccs2)c2ccccc21	12.53 um	85.6	–
COc1ccc(CN2CCOc3ccc(C(C)(O)CN(C)C)cc3C2)cc1C (stereo not given)	87.05 um	67.5	–
CCCCCC[n+]1ccccc1C=Cc1ccc(N(C)C)cc1.[I-]	16.8 um	55.9	–
[Br-].c1ccc(-c2nn(-c3ccccc3)[n+](-c3ccccc3)n2)cc1	26.51 um	107	–
CCOC(=O)c1ccc(NC(=O)CSc2nc(NCc3ccccc3)c3ccccc3n2)cc1	69.2 um	38.1	–
O=c1c2c([nH]c3ccccc13)CCCCCCCCCC2	25.15 um	99	–
Cc1ccc(-n2c(-c3ccccc3)cc(C=NNC(=O)c3cccc(-n4c(C)ccc4C)c3)c2-c2ccccc2)cc1	30.06 um	47.9	–
CCC(C)(C)c1ccc(OCCOCC[n+]2ccccc2)c(C(C)(C)CC)c1.[Cl-]	13.88 um	96.2	–
O=C(Nc1ccc2oc(-c3cccc4ccccc34)nc2c1)c1ccc([N+](=O)[O-])o1	13.99 um	72.5	–
O=C1C2=C(Nc3ccccc3SC2c2ccc(OCc3ccccc3)cc2)c2ccccc21 (stereo not given)	23.17 um	58	–
N=c1c2c(n(Cc3ccc(Cl)cc3)c3c1CCC3)CCC2	32.57 um	91.1	–
c1ccc(-c2ccc(-c3ccccn3)nc2)nc1	22.34 um	39.4	–
Cc1ccc(-c2cn3c([n+]2-c2ccc(C)cc2)CCCCC3)cc1	27.24 um	146	–
[I-].c1ccc(CSc2scnc2[P+](c2ccccc2)(c2ccccc2)c2ccccc2)cc1	21.61 um	68.5	–
Oc1c(CN2CCN(Cc3ccc4cccnc4c3O)CC2)ccc2cccnc12	21.19 um	96.6	–
COc1ccc(C2N(Cc3ccccc3)c3ccccc3N2Cc2ccccc2)cc1	30.79 um	121	–
OC1=C2C(=Nc3ccccc3SC2c2ccco2)c2ccccc21 (stereo not given)	31.63 um	113	–
CN(C)c1ccc(C(=Cc2cc(-c3ccccc3)cc(-c3ccccc3)[o+]2)c2ccc(N(C)C)cc2)cc1	26.72 um	51.9	–
